# Active and inactive are the calls of the source. No cut-off for these calls is given here.
# Columns and labels:
# HCT-116 [1] = experiment: Cytotoxicity against human HCT116 cells by MTT assay; assay type: functional, cell-based
# A549 = experiment: Cytotoxicity against human A549 cells by MTT assay; assay type: functional, cell-based
# HCT-116 [2] = experiment: Induction of apoptosis in p53 knock down human HCT116 cells assessed as PARP cleavage at 1 uM after 24 hrs by immunoblotting analysis; assay type: functional, cell-based
# HCT-116 [3] = experiment: Induction of apoptosis in human HCT116 cells assessed as accumulation at sub-G1 phase after 24 hrs by propidium iodide staining-based flow cytometric analysis; assay type: functional, cell-based
# In short: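 HCT116 cells treated with indicated concentrations for 24 h; DNA content analyzed by flow cytometry for cell cycle distribution and sub-G1 fraction; means of at least three independent experiments.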
# HCT-116 [4] = experiment: Induction of apoptosis in human HCT116 cells assessed as increase in p53 protein level at 0.1 to 3 uM after 24 hrs by immunoblotting analysis; assay type: functional, cell-based
# Histone deacetylase 5 = Histone deacetylase 5 (Homo sapiens, UniProt Q9UQL6); experiment: Inhibition of HDAC5 (unknown origin) by fluorescence assay
# HCT-116 [5] = experiment: Antitumor activity against human HCT116 cells xenografted in po dosed nude athymic mouse assessed as tumor growth inhibition after 2 to 16 days; assay type: functional, organism-based
# [6] = molecular target: Histone deacetylase (Homo sapiens) (UniProt Q13547+O15379+Q9UBN7+Q92769+Q9UQL6+Q8WUI4+Q9BY41+Q96DB2+P56524+Q9UKV0+Q969S8); conditions: HCT-116, 1 uM
# Chain of Histone deacetylase 5 (Q9UQL6 whole entry): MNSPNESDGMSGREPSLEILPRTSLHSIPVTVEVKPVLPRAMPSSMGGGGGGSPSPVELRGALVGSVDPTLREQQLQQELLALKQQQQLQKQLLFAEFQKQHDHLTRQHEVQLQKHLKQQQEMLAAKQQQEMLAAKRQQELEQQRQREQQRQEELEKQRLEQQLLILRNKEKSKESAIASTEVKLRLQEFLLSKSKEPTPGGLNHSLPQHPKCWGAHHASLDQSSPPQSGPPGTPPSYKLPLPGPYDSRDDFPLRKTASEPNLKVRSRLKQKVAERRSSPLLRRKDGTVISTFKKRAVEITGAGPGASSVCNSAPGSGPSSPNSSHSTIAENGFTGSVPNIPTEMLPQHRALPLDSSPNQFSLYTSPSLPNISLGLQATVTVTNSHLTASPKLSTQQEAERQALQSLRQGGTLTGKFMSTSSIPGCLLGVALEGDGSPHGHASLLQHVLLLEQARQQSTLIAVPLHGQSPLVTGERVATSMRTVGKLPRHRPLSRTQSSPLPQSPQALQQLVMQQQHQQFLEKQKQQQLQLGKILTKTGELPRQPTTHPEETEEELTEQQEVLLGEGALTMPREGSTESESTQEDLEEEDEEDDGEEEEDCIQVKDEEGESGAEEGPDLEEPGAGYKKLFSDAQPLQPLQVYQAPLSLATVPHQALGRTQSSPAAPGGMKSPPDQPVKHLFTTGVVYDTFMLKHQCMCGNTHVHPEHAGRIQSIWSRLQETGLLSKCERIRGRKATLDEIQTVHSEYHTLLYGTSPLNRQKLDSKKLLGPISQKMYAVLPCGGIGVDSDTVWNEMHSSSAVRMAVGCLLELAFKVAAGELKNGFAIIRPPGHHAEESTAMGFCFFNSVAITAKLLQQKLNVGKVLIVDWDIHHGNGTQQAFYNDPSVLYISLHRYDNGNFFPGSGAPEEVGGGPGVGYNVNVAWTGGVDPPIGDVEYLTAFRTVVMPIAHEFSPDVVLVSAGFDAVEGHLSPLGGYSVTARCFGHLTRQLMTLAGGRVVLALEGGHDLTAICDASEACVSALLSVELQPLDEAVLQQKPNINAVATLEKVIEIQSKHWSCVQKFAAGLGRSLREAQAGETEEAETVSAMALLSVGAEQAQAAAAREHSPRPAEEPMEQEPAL
structure (smiles),measurement,setting,value
O=C(/C=C/c1cccc(S(=O)(=O)n2ccc3cccnc32)c1)NO,IC50,HCT-116 [1],390 nM
same,IC50,A549,1330 nM
same,Activity,HCT-116 [2],inactive
same,Activity,HCT-116 [3],Dose-dependent effect
same,Activity,HCT-116 [4],Active
same,IC50,Histone deacetylase 5,8730 nM
same,TGI,HCT-116 [5],Dose-dependent effect
same,inhibition,[6],inactive
